Here are results for 16 compounds from ChEMBL document CHEMBL5108057, “Development of MAO-A and 5-HT2AR Dual Inhibitors with Improved Antidepressant Activity” (J Med Chem, 2022).

Data set [1] in a line: Inhibition of 5-HT2AR mRNA expression in zebra fish AB assessed as fold decrease in 2 delta delta CT level at 1 uM by RT-qPCR method relative to control. The format is functional, Danio rerio. In a few lines:
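Total RNA from zebrafish was extracted with Trizol and reverse-transcribed with MMLV. SYBR Green qPCR: 95 °C 2 min; 40 cycles of 95, 60 and 72 °C, 30 s each; then 72 °C for 5 min. 5-HT2AR was normalized to GAPDH by the 2^−ΔΔCT method; mean ± SD, n = 3.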
Background: Quantitative PCR measures a nucleic acid by following its amplification.

Data set [2] concerns the target T1, Amine oxidase [flavin-containing] A (Homo sapiens, UniProt P21397).
T1 sequence (P21397 whole entry): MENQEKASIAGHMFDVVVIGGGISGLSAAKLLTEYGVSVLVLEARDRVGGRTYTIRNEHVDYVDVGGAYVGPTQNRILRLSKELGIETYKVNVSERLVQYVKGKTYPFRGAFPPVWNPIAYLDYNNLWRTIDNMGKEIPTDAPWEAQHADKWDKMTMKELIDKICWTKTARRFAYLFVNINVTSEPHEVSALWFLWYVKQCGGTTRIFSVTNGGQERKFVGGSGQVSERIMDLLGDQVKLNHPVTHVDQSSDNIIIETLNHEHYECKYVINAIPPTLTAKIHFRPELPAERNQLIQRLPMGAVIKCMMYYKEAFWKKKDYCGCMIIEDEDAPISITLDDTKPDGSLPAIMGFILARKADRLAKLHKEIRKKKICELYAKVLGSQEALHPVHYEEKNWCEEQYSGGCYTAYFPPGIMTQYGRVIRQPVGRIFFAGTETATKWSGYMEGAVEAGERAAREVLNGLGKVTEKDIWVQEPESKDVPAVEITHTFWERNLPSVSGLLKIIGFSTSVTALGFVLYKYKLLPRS
The data set is described as follows: Inhibition of MAO-A (unknown origin) using p-tyramine as substrate preincubated for 15 mins followed by substrate addition and measured after 15 mins by Amplex red fluorescence based microplate reader assay.

Data set [3] has as its target T2, Amine oxidase [flavin-containing] B (Homo sapiens, UniProt P27338).
T2 sequence (P27338 whole entry): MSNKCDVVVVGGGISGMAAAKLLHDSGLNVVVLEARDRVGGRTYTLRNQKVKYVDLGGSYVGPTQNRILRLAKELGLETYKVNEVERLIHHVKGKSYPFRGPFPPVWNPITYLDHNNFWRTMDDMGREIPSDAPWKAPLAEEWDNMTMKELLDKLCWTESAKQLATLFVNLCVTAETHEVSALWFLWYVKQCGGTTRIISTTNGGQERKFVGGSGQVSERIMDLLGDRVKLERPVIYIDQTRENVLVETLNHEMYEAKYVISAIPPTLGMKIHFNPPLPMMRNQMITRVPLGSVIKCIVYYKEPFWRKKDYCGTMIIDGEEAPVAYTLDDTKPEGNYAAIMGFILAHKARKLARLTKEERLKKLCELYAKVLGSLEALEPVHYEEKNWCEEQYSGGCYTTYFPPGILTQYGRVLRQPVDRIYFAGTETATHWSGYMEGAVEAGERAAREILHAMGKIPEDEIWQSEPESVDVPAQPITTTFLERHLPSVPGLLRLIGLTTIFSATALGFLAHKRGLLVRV
Nature of the data set: Inhibition of MAO-B (unknown origin) using p-tyramine as substrate preincubated for 15 mins followed by substrate addition and measured after 15 mins by Amplex red fluorescence based microplate reader assay.

The species named for data set [4] is Homo sapiens. Nature of the data set: Selectivity index, ratio of IC50 for inhibition of MAO-B (unknown origin) to IC50 for inhibition of MAO-A (unknown origin). In a few lines: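 Amplex Red coupled assay. Test sample was preincubated with MAO-A or MAO-B at 37 °C for 15 min. p-Tyramine substrate working solution was added, with HRP converting the H2O2 formed to resorufin, for a further 15 min at 37 °C. Fluorescence read at Ex 545/Em 590 nm. […] SI = MAO-B IC50 / MAO-A IC50.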

Data set [5] is described as follows: Cytotoxicity against human L02 cells assessed as reduction in cell growth measured after 48 hrs by MTT assay. Format: toxicity, cell-based. The essentials: (§1)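 MTT assay: PC12, SH-SY5Y or L02 cells at 5.0 × 10^3 per well were grown for 24 h, treated with compound dilutions from 10 mM DMSO stocks, and cultured 48 h. MTT was then added for 4 h at 37 °C, formazan dissolved in DMSO, and absorbance read at 570 nm. Viability is relative to blank control; IC50 from three repeats. Media contained 10% FBS.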
On the technique in general: Tetrazolium dyes change colour on reduction, which living cells bring about.

Data set [6] is described as follows: Cytotoxicity against human SH-SY5Y cells assessed as reduction in cell growth measured after 48 hrs by MTT assay. The format is toxicity, cell-based. The essentials: as §1
Data set [7] can be described thus: Cytotoxicity against rat PC-12 cells assessed as reduction in cell growth measured after 48 hrs by MTT assay. Format: toxicity, cell-based. The essentials: as §1
Data set [8] has as its system Mus musculus. Nature of the data set: Antidepressant activity in reserpine-induced mouse assessed as downregulation of 5-HT2AR expression at 20 mg/kg pretreated with reserpine for 3 days followed by compound addition on day 4 to 10 by Western blot analysis. Format: functional, organism-based. As to conditions: time 6.0 day. In a few lines:
(§2)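 ICR mice given reserpine 1 mg/kg i.p. for 3 consecutive days, then treated daily on days 4–10 (saline 10 mL/kg as vehicle control). Whole-brain protein quantified by BCA, diluted to 3 mg/mL, 10 μL run on 4–20% SDS-PAGE, transferred, blocked, primary antibody 4 °C overnight, secondary 1 h room temperature. Relative 5-HT1AR and 5-HT2AR levels, mean ± SD, n = 3.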
(In general: Immunoblotting shows a protein as a band on a membrane.)

In data set [9] the test system is Mus musculus. Nature of the data set: Antidepressant activity in reserpine-induced mouse assessed as increase in 5-HT1AR expression at 20 mg/kg pretreated with reserpine for 3 days followed by compound addition on day 4 to 10 by Western blot analysis. The format is functional, organism-based. As to conditions: time 6.0 day. The essentials: as §2

Activity calls are given as the source filed them. No cut-off for these calls is given here.

The IC50 is the midpoint of a concentration-inhibition curve.

For the compound `O=C1c2ccccc2-c2nccc3cc(OCCCN4CCN(c5ccccc5F)CC4)cc1c23`, the “fold change (FC)” value in data set [1] came out at 0.038. In addition, the IC50 amounted to 0.005 µM in data set [2] and 1.01 µM in [3]. The Ratio IC50 in data set [4] turned out to be 202. In addition, the 50% inhibitory concentration (IC50) at 48 h in data set [5] is greater than 100 µM; in [6], greater than 10 µM; in data set [7], greater than 10 µM.

Consider `O=C1c2ccccc2-c2nccc3cc(OCCCCCN4CCN(c5cccc(Cl)c5Cl)CC4)cc1c23`, for which the “fold change (FC)” value in [1] stood at 0.049. Moreover, the concentration for half-maximal inhibition (IC50) in data set [2] came to 0.006 µM; in data set [3], 0.89 µM. In data set [4], the Ratio IC50 was found to be 148. In addition, the IC50 at 48 h is greater than 100 µM in data set [5], greater than 10 µM in [6] and greater than 10 µM in [7].

Consider `COc1ccccc1N1CCN(CCCCOc2cc3c4c(nccc4c2)-c2ccccc2C3=O)CC1`, for which the “fold change (FC)” value in data set [1] worked out at 0.685. For the same compound, the figures for the IC50 in data set [2] and in data set [3] were 0.091 µM and 4.28 µM, respectively. In addition, in data set [4], the Ratio IC50 was found to be 47. Also, the results for the IC50 at 48 h in data set [5], in [6] and in [7] were greater than 100 µM, greater than 10 µM and greater than 10 µM, respectively.

Turning to `O=C1c2ccccc2-c2nccc3cc(OCCCCN4CCN(c5ccccc5F)CC4)cc1c23`, in data set [1], the “fold change (FC)” value is 0.048. Further, the figures for the IC50 in [2] and in [3] were 0.008 µM and 1.49 µM, respectively. The Ratio IC50 in data set [4] was 186. The IC50 at 48 h in data set [5] was greater than 100 µM; in [6] it was greater than 10 µM; in data set [7] it was greater than 10 µM.

In the case of `O=C1c2ccccc2-c2nccc3cc(OCCCN4CCN(c5cccc(Cl)c5Cl)CC4)cc1c23`, the “fold change (FC)” value in data set [1] amounted to 0.055. For the same compound, the IC50 was determined as 0.011 µM in data set [2] and 1.53 µM in data set [3]. Moreover, in data set [4], the Ratio IC50 amounted to 139. In addition, the IC50 at 48 h in data set [5] was greater than 100 µM; in [6], greater than 10 µM; in [7], greater than 10 µM.

For `O=C1c2ccccc2-c2nccc3cc(OCCCCN4CCN(c5cccc(Cl)c5Cl)CC4)cc1c23`, the “fold change (FC)” value in data set [1] is listed as 0.578. The IC50 was 0.072 µM in [2] and 2.16 µM in data set [3]. The Ratio IC50 in [4] came out at 30. Moreover, the values for the IC50 at 48 h in data set [5], in [6] and in data set [7] were greater than 100 µM, greater than 10 µM and greater than 10 µM, respectively.

With `O=C1c2ccccc2-c2nccc3cc(OCCCN4CCN(c5ccccc5)CC4)cc1c23`, the “fold change (FC)” value in data set [1] worked out at 0.069. For the same compound, the values for the IC50 in data set [2] and in data set [3] were 0.009 µM and 0.85 µM, respectively. The Ratio IC50 in data set [4] came out at 94.4. Further, the half-inhibitory concentration (IC50) at 48 h was greater than 100 µM in data set [5], greater than 10 µM in data set [6] and greater than 10 µM in [7].

Regarding `CNCCC(Oc1ccc(C(F)(F)F)cc1)c1ccccc1` (centres undefined), the result in data set [8] and in data set [9] was Active.

Take `O=C1c2ccccc2-c2nccc3cc(OCCCCCN4CCN(c5ccccc5Cl)CC4)cc1c23`: the “fold change (FC)” value in [1] came to 1.804. In addition, the figures for the half-maximal inhibitory concentration (IC50) in data set [2] and in data set [3] were 0.086 µM and 4.19 µM, respectively. Besides, the Ratio IC50 in data set [4] worked out at 48.7. For the same compound, the IC50 at 48 h in [5] is greater than 100 µM; in data set [6], greater than 10 µM; in data set [7], greater than 10 µM.

With `O=C1c2ccccc2-c2nccc3cc(OCCCCN4CCN(c5ccccc5Cl)CC4)cc1c23`, the “fold change (FC)” value in data set [1] stood at 2.575. For the same compound, the half-maximal inhibitory concentration (IC50) in [2] was found to be 0.503 µM; in [3], 12.7 µM. In data set [4], the Ratio IC50 was found to be 25.3. For the same compound, the half-maximal inhibitory concentration (IC50) at 48 h in [5] was greater than 100 µM; in data set [6], greater than 10 µM; in [7], greater than 10 µM.

On to `COc1ccccc1N1CCN(CCCOc2cc3c4c(nccc4c2)-c2ccccc2C3=O)CC1`, for which the “fold change (FC)” value in [1] was 0.2. The IC50 amounted to 0.054 µM in [2] and 3.26 µM in data set [3]. Further, the Ratio IC50 in data set [4] worked out at 60.4. Also, the IC50 at 48 h in data set [5] was greater than 100 µM; in [6], greater than 10 µM; in data set [7] it was greater than 10 µM.

In the case of `O=C1c2ccccc2-c2nccc3cc(O)cc1c23`, the “fold change (FC)” value in data set [1] is 2.675. Further, the IC50 in data set [2] amounted to 1.26 µM; in data set [3], 23.5 µM. The Ratio IC50 in [4] is 18.6.

Regarding `O=C1c2ccccc2-c2nccc3cc(OCCCCN4CCN(c5ccccc5)CC4)cc1c23`, the “fold change (FC)” value in data set [1] is 1.341. Moreover, the values for the IC50 in [2] and in data set [3] were 0.049 µM and 3.42 µM, respectively. The Ratio IC50 in [4] stood at 69.8. The IC50 at 48 h in [5] was greater than 100 µM; in data set [6], greater than 10 µM; in data set [7], greater than 10 µM.

Regarding `O=C1c2ccccc2-c2nccc3cc(OCCCCCN4CCN(c5ccccc5)CC4)cc1c23`, the “fold change (FC)” value in data set [1] worked out at 0.06. In addition, the IC50 in [2] was determined as 0.009 µM; in [3], 1.46 µM. For the same compound, the Ratio IC50 in [4] came to 162. Also, the IC50 at 48 h in [5] is greater than 100 µM; in data set [6], greater than 10 µM; in data set [7], greater than 10 µM.

Consider `O=C1c2ccccc2-c2nccc3cc(OCCCN4CCN(c5ccccc5Cl)CC4)cc1c23`, for which the “fold change (FC)” value in data set [1] was found to be 1.886. Moreover, the half-inhibitory concentration (IC50) in [2] is 0.361 µM; in [3] it was 15.1 µM. Also, the Ratio IC50 in data set [4] was found to be 41.9. Moreover, the results for the IC50 at 48 h in data set [5], in data set [6] and in [7] were greater than 100 µM, greater than 10 µM and greater than 10 µM, respectively.

`COc1ccccc1N1CCN(CCCCCOc2cc3c4c(nccc4c2)-c2ccccc2C3=O)CC1`: in [1], the “fold change (FC)” value was found to be 0.142. Also, the IC50 in data set [2] was 0.014 µM; in [3], 1.38 µM. For the same compound, the Ratio IC50 in data set [4] came out at 98.6. In addition, the IC50 at 48 h in data set [5] is greater than 100 µM; in [6] it was greater than 10 µM; in data set [7], greater than 10 µM.
